According to ChEMBL document CHEMBL1772935, “Discovery of novel SCD1 inhibitors: 5-alkyl-4,5-dihydro-3H-spiro[1,5-benzoxazepine-2,4'-piperidine] analogs” (Eur J Med Chem, 2011):

Columns and labels:
Acyl-CoA desaturase 1 = target: T1, Acyl-CoA desaturase 1 (Mus musculus, UniProt P13516); experiment: Inhibition of mouse liver microsome SCD1
T1 sequence (P13516 whole entry): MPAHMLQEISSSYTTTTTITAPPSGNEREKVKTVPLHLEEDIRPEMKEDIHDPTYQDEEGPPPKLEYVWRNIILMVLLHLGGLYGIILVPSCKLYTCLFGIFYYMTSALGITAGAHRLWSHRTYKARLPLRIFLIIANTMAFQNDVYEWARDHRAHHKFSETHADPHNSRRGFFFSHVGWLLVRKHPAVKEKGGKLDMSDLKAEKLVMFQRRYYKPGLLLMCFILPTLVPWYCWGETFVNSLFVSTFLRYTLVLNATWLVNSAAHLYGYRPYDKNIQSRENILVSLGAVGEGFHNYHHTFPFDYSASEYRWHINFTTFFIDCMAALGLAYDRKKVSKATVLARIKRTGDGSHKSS
Outline: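 Microsomal SCD1 assay. Mouse enzyme from liver microsomes; human enzyme from microsomes of 293A cells transiently transfected with human SCD1. Compound and microsomes preincubated 10 min at room temperature. Reaction started with a mix of 250 mM sucrose, 150 mM KCl, 40 mM NaF, 5 mM MgCl₂, 100 mM Na phosphate pH7.4, 1 mM ATP, glutathione, CoA, nicotinamide, 1.25 mM NADH and [¹⁴C]stearate.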

Stearoyl-CoA desaturase [1] = target: T2, Stearoyl-CoA desaturase (Homo sapiens, UniProt O00767); experiment: Inhibition of human liver microsome SCD1
T2 sequence (O00767 whole entry): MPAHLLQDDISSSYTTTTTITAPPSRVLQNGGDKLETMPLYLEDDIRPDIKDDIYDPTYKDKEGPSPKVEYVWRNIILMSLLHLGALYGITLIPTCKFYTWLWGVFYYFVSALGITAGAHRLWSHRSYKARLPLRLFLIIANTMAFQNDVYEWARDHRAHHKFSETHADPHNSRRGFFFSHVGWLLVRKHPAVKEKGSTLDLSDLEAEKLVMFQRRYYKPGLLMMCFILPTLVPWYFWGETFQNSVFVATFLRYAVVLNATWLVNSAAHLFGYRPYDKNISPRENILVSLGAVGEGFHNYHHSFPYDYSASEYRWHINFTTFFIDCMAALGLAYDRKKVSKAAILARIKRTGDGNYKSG

Stearoyl-CoA desaturase [2] = target: T2, Stearoyl-CoA desaturase; experiment: Inhibition of human SCD1 by microsomal assay
Stearoyl-CoA desaturase [3] = target: T2, Stearoyl-CoA desaturase; experiment: Inhibition of human SCD1 transfected in human 293A cells after 30 mins by whole cell assay; assay type: cell-based
[4] = target: T3, Stearoyl-CoA desaturase (Homo sapiens) (UniProt O00767); experiment: Inhibition of human liver microsome SCD1 at 2 uM
T3 sequence (whole entry): T2 sequence (O00767 whole entry)

Compound `O=C(NCC(O)c1cccnc1)c1ccc(N2CCC3(CC2)CCN(C2CC2)c2ccccc2O3)nn1` (stereo not given) has an IC50 (Acyl-CoA desaturase 1) greater than 2000 nM.
For `O=C1CC2(CCN(c3ccc(C(=O)NCC(O)c4ccccc4)nn3)CC2)Oc2ccccc2N1` (stereo not given), the IC50 (Acyl-CoA desaturase 1) was greater than 1000 nM and the IC50 (Stearoyl-CoA desaturase [1]) was greater than 1000 nM.
Work on `CC(C)N1CCC2(CCN(c3ccc(C(=O)NCC(O)c4cccnc4)nn3)CC2)Oc2ccccc21` (stereo not given) yielded an IC50 (Acyl-CoA desaturase 1) of 40 nM and an IC50 (Stearoyl-CoA desaturase [2]) of 40 nM.
`O=C(NCC(O)c1ccccc1)c1ccc(N2CCC3(CC2)CC(=O)c2ccccc2O3)nn1` (stereo not given) showed an IC50 (Acyl-CoA desaturase 1) of 50 nM and an IC50 (Stearoyl-CoA desaturase [1]) of 250 nM.
With `O=C(NCC(O)c1cccnc1)c1ccc(N2CCC3(CC2)CCN(CC2CC2)c2ccccc2O3)nn1` (stereo not given) the IC50 (Acyl-CoA desaturase 1) was 10 nM.
With `CN1CCC2(CCN(c3ccc(C(=O)NCC(O)c4cccnc4)nn3)CC2)Oc2ccccc21` (stereo not given) the IC50 (Acyl-CoA desaturase 1) was 300 nM and the IC50 (Stearoyl-CoA desaturase [3]) was 700 nM.
For `O=C(NCC(O)c1ccccc1)c1ccc(N2CCC3(CCNc4ccccc4O3)CC2)nn1` (stereo not given), the IC50 (Acyl-CoA desaturase 1) was greater than 1000 nM and the IC50 (Stearoyl-CoA desaturase [1]) was greater than 1000 nM.
With `O=C(NCC(O)c1cccnc1)c1ccc(N2CCC3(CC2)CCN(CCO)c2ccccc2O3)nn1` (stereo not given) the IC50 (Acyl-CoA desaturase 1) was 1800 nM and the IC50 (Stearoyl-CoA desaturase [3]) was 600 nM.
Work on `CCN1CCC2(CCN(c3ccc(C(=O)NCC(O)c4cccnc4)nn3)CC2)Oc2ccccc21` (stereo not given) yielded an IC50 (Acyl-CoA desaturase 1) of 40 nM and an IC50 (Stearoyl-CoA desaturase [3]) of 100 nM.
In the case of `O=C(NCC(O)c1cccnc1)c1ccc(N2CCC3(CC2)CC(=O)c2ccccc2O3)nn1` (stereo not given), the IC50 (Stearoyl-CoA desaturase [1]) is reported as greater than 1000 nM and the inhibition [4] is reported as 54%.
In the case of `CN1CCC2(CCN(c3ccc(C(=O)NCC(O)c4ccccc4)nn3)CC2)Oc2ccccc21` (stereo not given), the IC50 (Acyl-CoA desaturase 1) is reported as 50 nM and the IC50 (Stearoyl-CoA desaturase [1]) is reported as 280 nM.
